Experimental data as given in PubChem BioAssay AID463209 (The Scripps Research Institute Molecular Screening Center, 2010).
Activity calls are given as the source filed them.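 The calls were made as follows: active = parasite growth inhibition of at least 50% in red blood cells; inactive = the rest.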

These compounds were tested on P. falciparum 3D7 in RBCs, 3H-hypoxanthine incorporation, 48 h (assay: P. falciparum growth inhibition in erythrocytes, late-stage follow-up, P. falciparum M1AAP inhibitor project, cell-based, radiolabel readout, RBCs (AID 463209)). Settings: at 10 µM; active compounds read high.
Procedure, shortened: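 Dosing: 10 µM single dose / Material: P. falciparum 3D7-infected erythrocytes / Buffer or medium: hypoxanthine-free RPMI medium with 10% serum / Technique: 3H beta counting after harvest / Benchmarks: uninfected RBC background wells and DMSO-treated infected wells / Repeats: 6–9 replicates / Read-out: % growth inhibition versus vehicle control / Times: 48 h at 37 °C, low-oxygen gas mix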
For `O=C(NCCC1=CCCCC1)C1CCN(S(=O)(=O)c2ccc(Br)s2)CC1`, the inhibition was 0% (inactive).
In the case of `O=C(Nn1c(C2CCC2)nc2ccccc2c1=O)c1cccs1`, the inhibition is reported as 8% (inactive).
`O=C1N=c2ccccc2=C1c1sc(=S)n(NC(=O)c2ccccc2)c1O` was tested, and the inhibition was 6% (inactive).
For `O=C(O)CCC(=O)N1N=C(c2c(-c3ccccc3)c3cc(Cl)ccc3[nH]c2=O)CC1c1cccs1` (stereo not drawn), the inhibition was 0% (inactive).
`CC(=O)N1N=C(c2c(O)n(C)c(=O)n(C)c2=O)CC1c1ccccc1` (stereo not drawn) was tested, and the inhibition was 2% (inactive).
In the case of `COc1ccccc1-c1nc2ccccc2c(=O)n1NC(=O)c1cccs1`, the inhibition is reported as 4% (inactive).
`COc1ccc(OC)c(/C=C2\SC(=S)N(C(C(=O)O)c3ccccc3)C2=O)c1` (stereo not drawn) was tested, and the inhibition was 3% (inactive).
For `COc1ccc(C2CC(c3c(-c4ccccc4)c4cc(Cl)ccc4[nH]c3=O)=NN2C(=O)CCC(=O)O)cc1` (stereo not drawn), the inhibition was 0% (inactive).
In the case of `O=C1/C(=C/c2cccs2)SC(=S)N1NS(=O)(=O)c1ccccc1`, the inhibition is reported as 1% (inactive).
For `O=C1N=c2ccccc2=C1c1sc(=S)n(NC(=O)c2cccc(O)c2)c1O`, the inhibition was 0% (inactive).
In the case of `O=C(NCc1ccco1)C1CCCN(S(=O)(=O)c2cccc3nonc23)C1` (stereo not drawn), the inhibition is reported as 0% (inactive).
`O=C(NCc1cccc(F)c1)C1CCN(S(=O)(=O)Cc2ccccc2)CC1` was tested, and the inhibition was 15% (inactive).
With `O=C(O)CCC(=O)N1N=C(c2c(-c3ccccc3)c3cc(Cl)ccc3[nH]c2=O)CC1c1ccco1` (stereo not drawn) the inhibition was 0% (inactive).
